{"source": "ChEMBL document CHEMBL1955811", "about": "“Inhibition of colony-stimulating-factor-1 signaling in vivo with the orally bioavailable cFMS kinase inhibitor GW2580” (Proc Natl Acad Sci U S A, 2005)", "key": {"Rattus norvegicus [1]": {"species": "Rattus norvegicus", "experiment": "Inhibition of PTH-induced Wistar rat calvarial bone degradation assessed as reduction in DPPD level in media at 0.1 uM after 48 hrs", "type": "functional", "procedure,_shortened": "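Rat calvaria incubated with PTH plus compound for two consecutive 48-h periods. Medium from the second period assayed for deoxypyridinoline crosslinks (DPPD).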"}, "HUVEC [2]": {"tested_on": "HUVEC", "experiment": "Growth inhibition of VEGF-stimulated HUVEC after 3 days by spectrophotometry", "type": "cell-based", "settings": "Homo sapiens, 72 h", "procedure,_shortened": "(§1)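 Cells cultured so that added serum or growth factor gave linear growth. Compound tested as a 10- to 12-point dose-response with a top concentration of 20 μM.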"}, "Mus musculus [3]": {"tested_on": "Mus musculus", "experiment": "Inhibition of LPS-stimulated IL-6 production in CSF-1 primed mouse at 40 mg/kg, po administered 0.5 hr before LPS challenge post CSF-1 priming measured […] after LPS challenge", "type": "functional"}, "Osteoclast [4]": {"tested_on": "Osteoclast", "experiment": "Inhibition of human osteoclast degradation of bone assessed as reduction in 23C6(+) cells with more than 3 nuclei per cm2 of bone at 10 uM after 3 days by immunocytochemistry (reference value: 854 +/- 122 cells/cm2 of bone)", "type": "functional"}, "HUVEC [5]": {"tested_on": "HUVEC", "experiment": "Growth inhibition of bFGF-stimulated HUVEC after 3 days by spectrophotometry", "type": "cell-based", "settings": "Homo sapiens, 72 h", "procedure,_shortened": "as §1"}, "Mus musculus [6]": {"tested_on": "Mus musculus", "experiment": "Inhibition of LPS-stimulated IL-6 production in mouse at 40 mg/kg, po administered 4.5 hr before LPS challenge measured […] after LPS challenge", "type": "functional"}, "Rattus norvegicus [7]": {"species": "Rattus norvegicus", "experiment": "Inhibition of PTH-induced Wistar rat fetal long bone degradation assessed as labeled 45Ca release in to media at 1 to 10 uM after 48 hrs by liquid scintillation spectrometry", "type": "functional", "procedure,_shortened": "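Fetal rat long bones preloaded with 45CaCl2 and incubated for 24 h. PTH and compound then added; release of labelled calcium into the medium measured 48 h later.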"}, "Mus musculus [8]": {"tested_on": "Mus musculus", "experiment": "Toxicity in mouse M-NFS-60 cells allografted CD-1 nude mouse assessed as effect on body weight at 20 to 80 mg/kg, po BID starting 1 hr before challenge for 4 days", "type": "organism-based", "set-up": "dose 20-80 mg/kg, route oral", "settings": "in vivo", "procedure,_shortened": "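Female CD-1 nude mice (22-26 g) received 1 × 10^7 M-NFS-60 cells in PBS i.p. Oral dosing b.i.d. in 0.5% HPMC/0.1% Tween 80 began 1 h before cell injection. Body weight was taken at kill on day 4.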"}, "Monocyte [9]": {"tested_on": "Monocyte", "experiment": "Inhibition of LPS-stimulated growth of freshly isolated human monocytes at 1 uM preincubated for 30 mins before inducer addition measured after 5 days by WST-1 method", "type": "functional", "settings": "read-out: GI"}, "Monocyte [10]": {"tested_on": "Monocyte", "experiment": "Inhibition of GMCSF-stimulated growth of freshly isolated human monocytes at 1 uM preincubated for 30 mins before inducer addition measured after 5 days by WST-1 method", "type": "functional", "settings": "read-out: GI"}, "Mus musculus [11]": {"tested_on": "Mus musculus", "experiment": "Inhibition of LPS-stimulated IL-6 production in mouse at 40 mg/kg, po administered 0.5 hr before LPS challenge measured […] after LPS challenge", "type": "functional"}, "Osteoclast [12]": {"tested_on": "Osteoclast", "experiment": "Inhibition of human osteoclast attachment to plastic surface assessed cells per cm2 of plastic at 10 uM after 3 days by immunocytochemistry (reference value: 9723 +/- 1380 cells/cm2 of plastic)", "type": "functional", "procedure,_shortened": "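Human PBMCs from a healthy volunteer (5 × 10^5 cells in MEM/10% FCS) were seeded on plastic coverslips with RANKL and CSF-1 (30 ng/ml each) for 10 days, with medium changed every 3 days. Compound was added on day 10 (0.1% DMSO final). On day 13, total cells on the coverslips were counted by immunocytochemistry. Data are mean ± SEM.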"}, "Mus musculus [13]": {"tested_on": "Mus musculus", "experiment": "Inhibition of thioglycolate-induced macrophage influx into peritoneal cavity in mouse at 20 mg/kg, po BID administered 7 days before and 4 days after thioglycolate challenge", "type": "functional", "procedure,_shortened": "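Female C3H/HEN mice (22-26 g) were dosed orally with compound suspended in 0.5% hydroxypropylmethylcellulose/0.1% Tween 80 (0.2 ml per mouse). Thioglycolate (1.5 ml) was injected i.p. on day 0. On day 4, the peritoneum was lavaged with 5 ml cold PBS containing 40 units/ml heparin, and cells were counted by hemocytometer in 0.1% crystal violet. Data are mean ± SEM; Dunnett's test.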"}, "Macrophage": {"tested_on": "Macrophage", "experiment": "Effect on LPS-induced IL-6 production in CSF-1-stimulated human macrophages at 0.03906 to 20 uM preincubated for 30 mins before LPS stimulation measured after 20 hrs by ELISA", "type": "functional, cell-based"}, "[14]": {"target": "T1, Protein kinase C zeta type (Homo sapiens, UniProt Q05513)", "T1 sequence (Q05513 whole entry)": "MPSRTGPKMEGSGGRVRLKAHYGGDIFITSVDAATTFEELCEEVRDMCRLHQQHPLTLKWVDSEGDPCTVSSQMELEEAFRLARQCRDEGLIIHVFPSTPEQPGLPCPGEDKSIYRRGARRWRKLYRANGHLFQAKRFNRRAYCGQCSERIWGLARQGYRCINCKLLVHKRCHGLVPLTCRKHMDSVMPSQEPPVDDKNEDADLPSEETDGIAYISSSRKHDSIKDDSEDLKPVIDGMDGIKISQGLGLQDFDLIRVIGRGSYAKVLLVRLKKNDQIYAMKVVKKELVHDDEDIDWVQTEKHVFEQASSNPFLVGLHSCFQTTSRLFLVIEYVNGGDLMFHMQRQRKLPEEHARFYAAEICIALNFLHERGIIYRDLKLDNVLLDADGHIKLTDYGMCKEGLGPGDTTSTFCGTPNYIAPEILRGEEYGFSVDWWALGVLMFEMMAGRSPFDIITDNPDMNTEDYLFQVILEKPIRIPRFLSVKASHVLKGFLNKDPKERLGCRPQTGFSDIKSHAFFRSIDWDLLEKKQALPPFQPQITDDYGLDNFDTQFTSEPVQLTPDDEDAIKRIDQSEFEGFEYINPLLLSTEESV", "experiment": "Inhibition of human His-tagged PKCz using biotin-(amino hexanoic acid)-FKLKRKGSFKKFA-CONH2 as substrate after 40 mins by scintillation proximity assay", "procedure,_shortened": "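Catalytic domains of the human kinases were expressed, isolated and assayed with ATP and the appropriate substrate. Compound was tested as a 10- to 12-point dose-response up to a maximal 20 μM.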"}, "Monocyte [15]": {"tested_on": "Monocyte", "experiment": "Growth inhibition of CSF-1-stimulated freshly isolated human monocytes after 3 days by spectrophotometry", "type": "functional, cell-based", "settings": "120 h, in the assay text read “after 5 days” for “after 3 days”", "procedure,_shortened": "as §1"}, "Mus musculus [16]": {"tested_on": "Mus musculus", "experiment": "Increase in LPS-stimulated IL-6 production in mouse at 40 mg/kg, po administered 4.5 hr before LPS challenge measured […] after LPS challenge"}}, "note": "Activity calls are given as the source filed them. The rule behind the calls is not given here."}
{"smiles": "COc1ccc(COc2ccc(Cc3cnc(N)nc3N)cc2OC)cc1", "note": "[GW632580X]", "values": [{"measurement": "inhibition", "setting": "Rattus norvegicus [1]", "value": 80, "unit": "%"}, {"measurement": "IC50", "setting": "HUVEC [2]", "value": 12, "unit": "µM"}, {"measurement": "inhibition in vivo at 40 mg/kg", "setting": "Mus musculus [3]", "value": -6, "unit": "%"}, {"measurement": "Activity", "setting": "Osteoclast [4]", "value": "34 /cm2"}, {"measurement": "IC50", "setting": "HUVEC [5]", "value": "> 10", "unit": "µM"}, {"measurement": "inhibition in vivo at 40 mg/kg", "setting": "Mus musculus [6]", "value": -28, "unit": "%"}, {"measurement": "inhibition", "setting": "Rattus norvegicus [7]", "value": "Active"}, {"measurement": "Activity", "setting": "Mus musculus [8]", "value": "Non-toxic"}, {"measurement": "inhibition of growth at 1 µM", "setting": "Monocyte [9]", "value": 50, "unit": "%"}, {"measurement": "inhibition of growth at 1 µM", "setting": "Monocyte [10]", "value": 80, "unit": "%"}, {"measurement": "inhibition in vivo at 40 mg/kg", "setting": "Mus musculus [11]", "value": 20, "unit": "%"}, {"measurement": "Activity", "setting": "Osteoclast [12]", "value": "2728 /cm2"}, {"measurement": "inhibition in vivo at 20 mg/kg", "setting": "Mus musculus [13]", "value": 8, "unit": "%"}, {"measurement": "Activity", "setting": "Macrophage", "value": "inactive"}, {"measurement": "IC50", "setting": "[14]", "value": "> 24", "unit": "µM"}, {"measurement": "IC50", "setting": "Monocyte [15]", "value": 0.47, "unit": "µM"}, {"measurement": "Activity", "setting": "Mus musculus [16]", "value": "Active"}]}
